Data on 6 compounds can be found in PMC9898299 (Heliyon, 2023).

Data set [1] relates to U937 cells. Description: CellTiter-Glo Luminescent cell viability assay. The format is cell-based, human. To be noted: Homo sapiens, U-937, 72 h, read-out: Percent inhibition at different concentrations of compounds (antiproliferative). A digest of the protocol: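 Human myeloid leukaemia U937 cells exposed to a range of test compound concentrations for 72 h, with Mitomycin C as positive control and DMSO diluent as negative control. CellTiter-Glo reagent added at an equal volume to the medium, mixed 2 min for lysis, then held 10 min at room temperature before luminescence was read. Viability was computed as RLU test ×100/RLU control. Half-maximal inhibitory concentration was fitted from the dose series.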

Data set [2] is described as follows: LDH release cytotoxicity assay. The format is cell-based. To be noted: human, U937 cells. The essentials:
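U937 cells were plated in 96-well format and given various test compound concentrations, with Triton X100 as positive cytotoxicity control, for 4 h at 37 °C. Plates were spun 5 min at 1000 RPM, and supernatant was moved to a fresh plate with LDH detection reagent for 10 min at room temperature in the dark. Optical density was then read, and half-maximal concentration was derived from the doses.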
On the technique in general: Release of lactate dehydrogenase indicates damage to the cell membrane.

Regarding `COC(=O)COc1ccc(NC(=O)C2(c3ccc(Cl)cc3)CC2)cc1` [Compound 8m, Methyl 2-(4-(1-(4-chlorophenyl)cyclopropane-1-carboxamido)phenoxy)acetate], in data set [1], the inhibition at 25 µM came to 39%, the inhibition at 50 µM worked out at 49%, the inhibition at 100 µM was determined as 99% and the inhibition at 200 µM stood at 101%. In addition, in data set [2], the inhibition at 4 h, 12.5 µM was -1%; the inhibition at 4 h, 25 µM was found to be 1%; the inhibition at 4 h, 50 µM worked out at 1%; the inhibition at 4 h, 100 µM came out at 0%.

As for `COC(=O)COc1ccc(NC(=O)C2(c3ccc(Cl)cc3)CC2)c(C)c1` [Compound 8n, Methyl 2-(4-(1-(4-chlorophenyl)cyclopropane-1-carboxamido)-3-methylphenoxy)acetate], in data set [1], the inhibition at 25 µM was determined as 28%, the inhibition at 50 µM stood at 33%, the inhibition at 100 µM stood at 101% and the inhibition at 200 µM worked out at 101%. For the same compound, in data set [2], the inhibition at 4 h, 12.5 µM amounted to 0%; the inhibition at 4 h, 25 µM is -1%; the inhibition at 4 h, 50 µM stood at 1%; the inhibition at 4 h, 100 µM is -1%.

As for `COC(=O)COc1ccc(NC(=O)C2(c3ccc(Cl)cc3)CC2)cc1Br` [Compound 8o, Methyl 2-(2-bromo-4-(1-(4-chlorophenyl)cyclopropane-1-carboxamido)phenoxy)acetate], in data set [1], the inhibition at 25 µM worked out at 52%, the inhibition at 50 µM stood at 77%, the inhibition at 100 µM was determined as 102% and the inhibition at 200 µM turned out to be 102%. For the same compound, in data set [2], the inhibition at 4 h, 12.5 µM was determined as 0%; the inhibition at 4 h, 25 µM is -2%; the inhibition at 4 h, 50 µM was -2%; the inhibition at 4 h, 100 µM was -4%.

Regarding `COC(=O)COc1cccc(NC(=O)C2(c3cccc(Br)c3)CC2)c1` [Compound 8p, Methyl 2-(3-(1-(3-bromophenyl)cyclopropane-1-carboxamido)phenoxy)acetate], in data set [1], the inhibition at 25 µM stood at 37%, the inhibition at 50 µM worked out at 60%, the inhibition at 100 µM is 101% and the inhibition at 200 µM was determined as 102%. In data set [2], the inhibition at 4 h, 12.5 µM worked out at 0%; the inhibition at 4 h, 25 µM is -1%; the inhibition at 4 h, 50 µM is 0%; the inhibition at 4 h, 100 µM stood at 0%.

`COC(=O)COc1ccc(NC(=O)C2(c3cccc(Br)c3)CC2)c(C)c1` [Compound 8r, Methyl 2-(4-(1-(3-bromophenyl)cyclopropane-1-carboxamido)-3-methylphenoxy)acetate]: in data set [1], the inhibition at 25 µM was found to be 27%, the inhibition at 50 µM came out at 84%, the inhibition at 100 µM was found to be 100% and the inhibition at 200 µM was 101%. Further, in data set [2], the inhibition at 4 h, 12.5 µM is -1%; the inhibition at 4 h, 25 µM is -1%; the inhibition at 4 h, 50 µM was 1%; the inhibition at 4 h, 100 µM was -2%.

Consider `COC(=O)COc1ccc(NC(=O)C2(c3ccc(Cl)c(Cl)c3)CC2)cc1` [Compound 8s, Methyl 2-(4-(1-(3,4-dichlorophenyl)cyclopropane-1-carboxamido)phenoxy)acetate], for which, in data set [1], the inhibition at 25 µM stood at 40%, the inhibition at 50 µM was 64%, the inhibition at 100 µM worked out at 102% and the inhibition at 200 µM came out at 102%. Further, in data set [2], the inhibition at 4 h, 12.5 µM came out at 4%; the inhibition at 4 h, 25 µM was determined as 0%; the inhibition at 4 h, 50 µM is -1%; the inhibition at 4 h, 100 µM came out at 0%.
